Results published in publication PMC7610487 (Nature chemical biology, 2020).

Tested on: zebrafish embryos
Experiment: Effects of the fluorogens on zebrafish embryogenesis
Format: in vivo
In short: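 Wild-type AB zebrafish embryos were raised at 28°C and staged as hours postfertilization. Fluorogen exposure started at 50% epiboly, either as a 1 h pulse or continuously overnight to 24 hpf. At 48 hpf, embryos were examined by brightfield microscopy and scored into three classes: no defect, axis defects, or dead.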

[1] = 5 μM fluorogen during 1 hour at 50% epiboly
[2] = 5 μM fluorogen overnight from 50% epiboly to 24 hpf

Question: For `COc1cc(C=C2SC(=S)NC2=O)cc(OC)c1O` [HBR-3,5DOM, 4-hydroxy-3,5-dimethoxybenzylidene rhodanine], which “effects on embryos scored at 48 hpf” value [1] is on record?
Answer: The value was “No deleterious effects”.

Question: What about the “effects on embryos scored at 48 hpf” value [2] of the same molecule?
Answer: Its value is “No deleterious effects”.

Question: With `Cc1cc(C=C2SC(=S)NC2=O)ccc1O` [HMBR, 4-hydroxy-3-methylbenzylidene rhodanine] as the molecule, how does the “effects on embryos scored at 48 hpf” value [1] read?
Answer: Its value is “No deleterious effects”.

Question: And the “effects on embryos scored at 48 hpf” value [2]?
Answer: The value was “No deleterious effects”.
